Test results: article PMC3406267 (The Open Medicinal Chemistry Journal, 2012)

Assays:
CB2R [1] = conditions: CB2R-mediated gastrointestinal assays; cited from earlier work
CB2 = conditions: Fig. 2 and introduction; cited from earlier work
[2] = system: P-ERK 1/2 expression in HL-60 cells selectively expressing CB2R; conditions: cited from earlier work
CB2R [3] = target: CB2R (Mus musculus, UniProt P47936); assay: Radioligand binding, CB2R, [3H]-CP-55,940 competition in mouse spleen homogenate
CB1R = CB1R (Mus musculus, UniProt P47746); assay: Radioligand binding, CB1R, [3H]-CP-55,940 competition in mouse brain
[4] = system: P-ERK 1/2 expression in HL-60 cells selectively expressing CB2R; assay: P-ERK 1/2 expression; type: cell-based, human
Summary of the method: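 HL-60 cells grown at 37 °C, 5% CO2, in RPMI 1640 with 10% heat-inactivated FBS, 25 mM HEPES, 2.5 mM pyruvate and gentamicin, and used at 80% confluency. Compounds were given in medium with 1% DMSO for 15 min, with or without 75 nM AM630 added 5 min before. Lysates (HEPES pH 7.9, 4 °C) were western-blotted for P-ERK1/2. Values are % of vehicle, five separate experiments, ±SEM.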

CB1R, sequence (P47746 whole entry): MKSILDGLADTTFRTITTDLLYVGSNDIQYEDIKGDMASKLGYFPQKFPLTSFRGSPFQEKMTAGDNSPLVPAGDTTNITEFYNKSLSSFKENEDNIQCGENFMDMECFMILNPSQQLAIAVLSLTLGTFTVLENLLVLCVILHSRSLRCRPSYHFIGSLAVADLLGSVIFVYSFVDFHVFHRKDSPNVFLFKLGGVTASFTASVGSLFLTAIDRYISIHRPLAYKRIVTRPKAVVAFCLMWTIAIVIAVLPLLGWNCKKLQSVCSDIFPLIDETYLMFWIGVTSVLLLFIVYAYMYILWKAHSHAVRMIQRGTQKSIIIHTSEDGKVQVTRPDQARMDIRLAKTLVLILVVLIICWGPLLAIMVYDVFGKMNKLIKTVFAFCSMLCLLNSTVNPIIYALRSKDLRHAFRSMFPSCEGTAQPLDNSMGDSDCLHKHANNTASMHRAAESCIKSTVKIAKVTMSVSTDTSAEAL
CB2R (Mus musculus, UniProt P47936), sequence (P47936 whole entry): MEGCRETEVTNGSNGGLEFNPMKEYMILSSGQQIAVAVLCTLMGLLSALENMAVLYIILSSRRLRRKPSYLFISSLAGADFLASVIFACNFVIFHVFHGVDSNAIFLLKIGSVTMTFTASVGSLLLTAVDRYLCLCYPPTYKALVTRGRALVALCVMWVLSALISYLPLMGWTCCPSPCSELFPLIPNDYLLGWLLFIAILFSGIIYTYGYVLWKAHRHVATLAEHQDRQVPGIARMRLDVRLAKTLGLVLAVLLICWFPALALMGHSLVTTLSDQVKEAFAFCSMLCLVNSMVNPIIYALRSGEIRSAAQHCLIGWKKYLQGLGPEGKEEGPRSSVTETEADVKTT

## 5-(4-chloro-3-methylphenyl)-1-(4-methylbenzyl)-N-fenchyl-1H-pyrazole-3-carboxamide [Compound 1]
CB2R [1]
  in vivo CB2R antagonist activity: remarkable in vivo CB2R antagonist activity
CB2
  selectivity ratio KiCB1/KiCB2 of SR144528: > 600

## Cc1ccc2c(c1)Cc1c(C(=O)NN3CCCCC3)nn(-c3ccc(Cl)cc3Cl)c1-2 [Compound 2, 1-(2,4-dichlorophenyl)-6-methyl-N-(piperidin-1-yl)-1,4-dihydroindeno[1,2-c]pyrazole-3-carboxamide]
[2]
  CB2 intrinsic activity in vitro: CB2 agonist activity in vitro

## Cc1cc2c(cc1Cl)-c1c(c(C(=O)NC3CC4CCC3(C)C4(C)C)nn1-c1ccc(Cl)cc1Cl)C2 (stereo not drawn) [Compound 6, N-Bornyl-7-chloro-1-(2,4-dichlorophenyl)-6-methyl-1,4-dihydroindeno[1,2-c]pyrazole-3-carboxamide]
CB2R [3]
  Ki: 474 ± 25 nM
CB1R
  Ki: 2.67 ± 0.167 µM

## Cc1cc2c(cc1Cl)-c1c(c(C(=O)NC3CC(C)CCC3C(C)C)nn1-c1ccc(Cl)cc1Cl)C2 (stereo not drawn) [Compound 9, N-Menthyl-7-chloro-1-(2,4-Dichlorophenyl)-6-methyl-1,4-dihydroindeno[1,2-c]pyrazole-3-carboxamide]
CB2R [3]
  Ki: 3100 ± 283 nM
CB1R
  Ki: 1.25 ± 0.359 µM

## Cc1cc2c(cc1Cl)-c1c(c(C(=O)NC34CC5CC(CC(C5)C3)C4)nn1-c1ccc(Cl)cc1Cl)C2 [Compound 10, N-Adamant-1-yl-7-chloro-1-(2,4-dichlorophenyl)-6-methyl-1,4-dihydroindeno[1,2-c]pyrazole-3-carboxamide]
CB2R [3]
  Ki: 425 ± 95 nM
CB1R
  Ki: 1.3 ± 0.347 µM

## Cc1cc2c(cc1Cl)-c1c(c(C(=O)NC3C4CC5CC(C4)CC3C5)nn1-c1ccc(Cl)cc1Cl)C2 (stereo not drawn) [Compound 11, N-Adamant-2-yl-7-chloro-1-(2,4-dichlorophenyl)-6-methyl-1,4-dihydroindeno[1,2-c]pyrazole-3-carboxamide]
CB2R [3]
  Ki: 275 ± 25 nM
CB1R
  Ki: 4.62 ± 0.857 µM

## Cc1cc2c(cc1Cl)-c1c(c(C(=O)N[C@H]3CC[C@H](C)CC3)nn1-c1ccc(Cl)cc1Cl)C2 [Compound 14, Trans-N-(4-Methylcyclohexyl)-7-chloro-1-(2,4-dichlorophenyl)-6-meth-yl-1,4-dihydroindeno[1,2-c]pyrazole-3-carboxamide]
CB2R [3]
  Ki: 325 ± 53 nM
CB1R
  Ki: > 5 µM

## Cc1cc2c(cc1Cl)-c1c(c(C(=O)NC3CCCCCC3)nn1-c1ccc(Cl)cc1Cl)C2 [Compound 16, N-Cycloheptyl-7-chloro-1-(2,4-dichlorophenyl)-6-methyl-1,4-dihydroindeno[1,2-c]pyrazole-3-carboxamide]
CB2R [3]
  Ki: 1520 ± 1240 nM
CB1R
  Ki: 3.75 ± 1.25 µM

## Cc1cc2c(cc1Cl)-c1c(c(C(=O)Nc3cccc4ccccc34)nn1-c1ccc(Cl)cc1Cl)C2 [Compound 18, N-(Naphthalen-1-yl)-7-chloro-1-(2,4-dichlorophenyl)-6-methyl-1,4-dihydroindeno[1,2-c]pyrazole-3-carboxamide]
CB2R [3]
  Ki: 1130 ± 125 nM
CB1R
  Ki: > 5 µM

## Cc1cc2c(cc1Cl)-c1c(c(C(=O)NC(C)c3cccc4ccccc34)nn1-c1ccc(Cl)cc1Cl)C2 (stereo not drawn) [Compound 19, N-(1-(1-Naphthyl)ethyl)-7-chloro-1-(2,4-dichlorophenyl)-6-methyl-1,4-dihydroindeno[1,2-c]pyrazole-3-carboxamide]
CB2R [3]
  Ki: 2400 ± 400 nM
CB1R
  Ki: > 5 µM

## Cc1cc2c(cc1Cl)Cc1c(C(=O)NC34CC5CC(CC(C5)C3)C4)nn(-c3ccc(Cl)cc3Cl)c1-2 [Compound 24, N-Adamant-1-yl-6-chloro-1-(2,4-dichlorophenyl)-7-methyl-1,4-dihydroindeno[1,2-c]pyrazole-3-carboxamide]
CB2R [3]
  Ki: 1350 ± 813 nM
CB1R
  Ki: 4.75 ± 0.02 µM

## Cc1c(C(=O)c2cccc3ccccc23)c2cccc3c2n1[C@H](CN1CCOCC1)CO3 [WIN 55,212-2]
[4]; 75 nM (dose of maximum effect), 15 min exposure
  P-ERK 1/2 expression, percentage of increment versus vehicle: +83.2 ± 18.9%
[4]; AM630 75 nM, agonist at dose of maximum effect, 15 min
  Effect on P-ERK 1/2 expression after 5 min pre-treatment with CB2 antagonist AM630: counteracted
[4]; western blot, 15 min exposure
  P-ERK 1/2 expression in treated HL-60 cells versus vehicle: significant increase
